Measured values reported in ChEMBL document CHEMBL4017509, “A Dual Modulator of Farnesoid X Receptor and Soluble Epoxide Hydrolase To Counter Nonalcoholic Steatohepatitis” (J Med Chem, 2017).
Active and inactive are the calls of the source. No cut-off for these calls is given here.

Tests used:
[1] = target: G-protein coupled bile acid receptor 1 (Homo sapiens) (UniProt Q8TDU6); experiment: Antagonist activity at TGR5 (unknown origin) at 10 uM
Mus musculus = experiment: In vivo activation of FXR in C57BL/6JRj mouse liver assessed as CYP7A1 mRNA expression at 10 mg/kg, po measured up to 480 mins post dose by qRT-PCR analysis relative to control; format: ADME, organism-based; settings: 8 h
Procedure, shortened: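 Male C57BL/6JRj mice (23−26 g), single oral 10 mg/kg in water with 1% HPMC/Tween 80 (99:1); vehicle group n = 3, treated n = 6. Livers taken 8 h postdose, snap-frozen; cells pressed through 40 μm strainer, total RNA extracted, qRT-PCR with ΔΔCt, % of vehicle.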

Liver [2] = experiment: Drug metabolism in Sprague-Dawley rat liver microsomes assessed as 4-tert-butyl-N-(2-chloro-4-(methylsulfonamido)benzyl)-2-hydroxybenzamide formation at 10 uM preincubated with NADPH regenerating system for 5 mins followed by addition of liver microsomes by LC-MS/MS method; format: ADME, microsome
[3] = target: T1, Bile acid receptor (Homo sapiens) (UniProt Q96RI1); experiment: Transactivation of FXR in human HepG2 cells assessed as BSEP mRNA expression at 1 uM after 8 to 16 hrs by SYBR green based qRT-PCR analysis relative to DMSO control; format: cell-based
T1 sequence (whole entry): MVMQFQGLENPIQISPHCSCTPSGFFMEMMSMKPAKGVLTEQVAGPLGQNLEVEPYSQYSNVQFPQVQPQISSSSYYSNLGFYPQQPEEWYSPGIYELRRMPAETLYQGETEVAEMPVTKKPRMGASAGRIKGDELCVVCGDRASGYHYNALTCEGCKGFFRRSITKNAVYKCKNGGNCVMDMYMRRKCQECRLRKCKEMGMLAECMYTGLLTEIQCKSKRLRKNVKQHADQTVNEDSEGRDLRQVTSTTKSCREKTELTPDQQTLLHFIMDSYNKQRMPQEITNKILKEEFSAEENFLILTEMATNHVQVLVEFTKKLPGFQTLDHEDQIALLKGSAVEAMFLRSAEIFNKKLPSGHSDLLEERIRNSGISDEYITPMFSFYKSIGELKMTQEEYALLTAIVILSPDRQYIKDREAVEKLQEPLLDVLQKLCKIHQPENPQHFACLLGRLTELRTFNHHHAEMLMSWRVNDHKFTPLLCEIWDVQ
Procedure, shortened: (§1)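 HepG2 cells incubated with test compound (0.1 and 1 μM) or 0.1% DMSO for 8 or 16 h, washed in cold PBS, RNA extracted; target mRNA by SYBR Green qRT-PCR, duplicate samples, ≥4 independent experiments; comparative ΔΔCt with GAPDH reference, vehicle set as 100%.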

[4] = target: Retinoic acid receptor RXR-alpha (Homo sapiens) (UniProt P19793); experiment: Transactivation of human GAL4-fused RXRalpha ligand binding domain expressed in […] cells at 10 uM after 12 to 14 hrs by dual-glo luciferase reporter gene assay; format: cell-based
Procedure, shortened: (§2)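 HEK293T cells in DMEM/10% FCS, Opti-MEM before Lipofectamine LTX transfection with pFR-Luc reporter, pRL-SV40 and pFA-CMV GAL4–LBD plasmid. 5 h later compound in 0.1% DMSO, Opti-MEM, overnight (12−14 h). Dual luciferase; firefly/renilla ×1000 = RLU, fold over DMSO control; triplicates, ≥3 independent repeats.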

[5] = target: Retinoic acid receptor alpha (Homo sapiens) (UniProt P10276); experiment: Transactivation of human GAL4-fused RARalpha ligand binding domain expressed in […] cells at 10 uM after 12 to 14 hrs by dual-glo luciferase reporter gene assay; format: cell-based; procedure, shortened: as §2
[6] = target: T1, Bile acid receptor (Homo sapiens); experiment: Transactivation of FXR in human HepG2 cells assessed as FGF19 mRNA expression at 1 uM after 8 to 16 hrs by SYBR green based qRT-PCR analysis relative to DMSO control; format: cell-based; procedure, shortened: as §1
Liver [7] = experiment: Drug metabolism in Sprague-Dawley rat liver microsomes assessed as N-(2-chloro-4-(methylsulfonamido)benzyl)-4-(1-hydroxy-2-methylpropan-2-yl)benzamide formation at 10 uM preincubated with NADPH regenerating system for 5 mins followed by addition of liver microsomes by LC-MS/MS method; format: ADME, microsome
[8] = target: Nuclear receptor subfamily 1 group I member 3 (Homo sapiens, UniProt Q14994); experiment: Transactivation of human GAL4-fused CAR ligand binding domain expressed in […] cells at 10 uM after 12 to 14 hrs by dual-Glo luciferase reporter gene assay; format: cell-based; procedure, shortened: as §2
[9] = target: T2, Peroxisome proliferator-activated receptor gamma (Homo sapiens) (UniProt P37231); experiment: Transactivation of PPARgamma in human HepG2 cells assessed as FAM3A mRNA expression at 10 uM after 8 to 16 hrs by SYBR green based qRT-PCR analysis relative to DMSO control; format: cell-based
T2 sequence (whole entry): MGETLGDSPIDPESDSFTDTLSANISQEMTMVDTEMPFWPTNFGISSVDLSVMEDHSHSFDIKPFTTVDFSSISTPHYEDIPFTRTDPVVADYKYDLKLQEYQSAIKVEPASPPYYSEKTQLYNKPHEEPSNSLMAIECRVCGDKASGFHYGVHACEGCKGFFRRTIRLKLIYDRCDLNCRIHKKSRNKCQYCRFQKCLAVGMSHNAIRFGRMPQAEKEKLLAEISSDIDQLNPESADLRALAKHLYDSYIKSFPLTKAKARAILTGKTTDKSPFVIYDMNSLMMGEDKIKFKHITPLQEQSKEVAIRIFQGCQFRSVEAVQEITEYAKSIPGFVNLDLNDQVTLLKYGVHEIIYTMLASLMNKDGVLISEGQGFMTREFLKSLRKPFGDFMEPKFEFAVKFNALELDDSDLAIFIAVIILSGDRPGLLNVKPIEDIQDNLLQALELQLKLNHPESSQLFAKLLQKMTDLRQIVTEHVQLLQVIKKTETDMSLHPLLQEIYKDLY
Procedure, shortened: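 HepG2 cells treated 8 or 16 h with compound or 0.1% DMSO, washed in cold PBS, RNA extracted; SYBR Green qRT-PCR in duplicate, ≥4 independent experiments (n = 3 for CD36/FAM3A). ΔΔCt method with GAPDH reference; expression as % of vehicle (100%). Pioglitazone 1 μM used as positive control for the PPARγ genes.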

[10] = target: Vitamin D3 receptor (Homo sapiens) (UniProt P11473); experiment: Transactivation of human GAL4-fused VDR ligand binding domain expressed in […] cells at 10 uM after 12 to 14 hrs by dual-glo luciferase reporter gene assay; format: cell-based; procedure, shortened: as §2
Bile acid receptor = target: T3, Bile acid receptor (Homo sapiens, UniProt Q96RI1); experiment: Transactivation of FXR in human HepG2 cells assessed as CYP7A1 mRNA expression at 0.1 uM after 8 to 16 hrs by SYBR green based qRT-PCR analysis relative to DMSO control; format: ADME, cell-based
T3 sequence (Q96RI1 whole entry): T1 sequence (whole entry)
Procedure, shortened: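 HepG2 cells incubated with compound (0.1 or 1 μM) or 0.1% DMSO for 8 or 16 h, washed with cold PBS, RNA extracted. Quantified by SYBR Green real-time PCR, duplicate samples, at least four independent experiments. ΔΔCt method with GAPDH as reference gene. Expressed as % of vehicle (set to 100%), mean ± SEM.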

Chain of Vitamin D3 receptor (Homo sapiens) (P11473 whole entry, the tested form may be a part): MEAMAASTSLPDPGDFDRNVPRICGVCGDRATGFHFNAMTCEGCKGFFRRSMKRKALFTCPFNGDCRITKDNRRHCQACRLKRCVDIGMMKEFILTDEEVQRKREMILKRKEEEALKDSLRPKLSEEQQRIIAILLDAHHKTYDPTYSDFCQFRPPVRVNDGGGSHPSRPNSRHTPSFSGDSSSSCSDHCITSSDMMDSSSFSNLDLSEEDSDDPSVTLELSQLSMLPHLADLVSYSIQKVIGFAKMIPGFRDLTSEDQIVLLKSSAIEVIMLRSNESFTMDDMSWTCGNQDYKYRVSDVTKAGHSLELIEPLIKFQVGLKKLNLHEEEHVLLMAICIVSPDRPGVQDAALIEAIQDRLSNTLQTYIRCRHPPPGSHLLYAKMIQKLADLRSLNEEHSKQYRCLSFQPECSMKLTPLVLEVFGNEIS
Chain of Nuclear receptor subfamily 1 group I member 3 (Q14994 whole entry, the tested form may be a part): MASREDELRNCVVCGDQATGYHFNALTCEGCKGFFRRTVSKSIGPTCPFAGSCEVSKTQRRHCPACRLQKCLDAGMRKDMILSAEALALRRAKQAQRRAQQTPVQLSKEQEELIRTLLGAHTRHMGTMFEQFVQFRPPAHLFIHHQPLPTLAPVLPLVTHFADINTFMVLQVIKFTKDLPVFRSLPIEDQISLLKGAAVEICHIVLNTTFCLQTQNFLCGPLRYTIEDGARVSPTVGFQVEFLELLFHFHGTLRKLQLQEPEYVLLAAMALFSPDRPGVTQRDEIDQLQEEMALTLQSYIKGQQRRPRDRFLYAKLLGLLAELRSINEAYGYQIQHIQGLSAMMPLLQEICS
Chain of Retinoic acid receptor alpha (Homo sapiens) (P10276 whole entry, the tested form may be a part): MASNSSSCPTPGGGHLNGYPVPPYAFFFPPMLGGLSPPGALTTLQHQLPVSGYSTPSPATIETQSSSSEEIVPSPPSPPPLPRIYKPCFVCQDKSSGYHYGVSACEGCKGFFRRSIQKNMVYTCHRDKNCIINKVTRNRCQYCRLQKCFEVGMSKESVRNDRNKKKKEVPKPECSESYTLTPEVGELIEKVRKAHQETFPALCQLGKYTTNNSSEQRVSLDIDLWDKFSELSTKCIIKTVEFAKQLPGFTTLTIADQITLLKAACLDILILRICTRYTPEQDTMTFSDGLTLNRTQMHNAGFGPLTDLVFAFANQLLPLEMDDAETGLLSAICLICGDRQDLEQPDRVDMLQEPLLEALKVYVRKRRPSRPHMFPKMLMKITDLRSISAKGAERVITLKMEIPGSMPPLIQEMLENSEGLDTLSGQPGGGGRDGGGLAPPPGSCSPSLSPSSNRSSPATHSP
Chain of Retinoic acid receptor RXR-alpha (Homo sapiens) (P19793 whole entry, the tested form may be a part): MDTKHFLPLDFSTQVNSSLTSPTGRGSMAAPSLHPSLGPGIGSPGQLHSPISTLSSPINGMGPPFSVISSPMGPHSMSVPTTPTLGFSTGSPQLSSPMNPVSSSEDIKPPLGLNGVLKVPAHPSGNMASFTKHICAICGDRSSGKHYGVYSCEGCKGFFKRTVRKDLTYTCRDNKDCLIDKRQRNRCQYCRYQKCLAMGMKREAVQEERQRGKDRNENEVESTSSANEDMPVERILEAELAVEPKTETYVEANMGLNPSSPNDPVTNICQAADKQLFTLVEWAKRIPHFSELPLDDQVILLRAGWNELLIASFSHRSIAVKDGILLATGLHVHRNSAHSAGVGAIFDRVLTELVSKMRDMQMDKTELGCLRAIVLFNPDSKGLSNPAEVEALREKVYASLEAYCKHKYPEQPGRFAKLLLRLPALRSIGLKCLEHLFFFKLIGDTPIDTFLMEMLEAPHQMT
Chain of G-protein coupled bile acid receptor 1 (Homo sapiens) (Q8TDU6 whole entry): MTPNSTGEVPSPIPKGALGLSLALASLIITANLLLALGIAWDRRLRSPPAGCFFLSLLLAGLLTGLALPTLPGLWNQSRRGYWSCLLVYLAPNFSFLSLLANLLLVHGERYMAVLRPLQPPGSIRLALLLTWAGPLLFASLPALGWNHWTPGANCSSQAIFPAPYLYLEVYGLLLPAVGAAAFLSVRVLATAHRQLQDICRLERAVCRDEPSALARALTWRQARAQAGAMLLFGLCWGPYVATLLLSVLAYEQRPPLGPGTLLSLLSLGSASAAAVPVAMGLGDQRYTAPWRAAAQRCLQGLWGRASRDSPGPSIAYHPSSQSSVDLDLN

CC(C)(C)c1ccc(C(=O)NCc2ccc(NS(C)(=O)=O)cc2Cl)cc1
inhibition [1]: inactive
Activity (Mus musculus): 70%
Drug metabolism (Liver [2]): Metabolite_Notdetected
Activity [3]: 222%
Activity [4]: inactive
Activity [5]: inactive
Activity [6]: 325%
Drug metabolism (Liver [7]): Metabolite_Detected
Activity [8]: Not Active
Activity [9]: 142%
Activity [10]: inactive
Activity (Bile acid receptor): 50%
